Assay results: ChEMBL document CHEMBL4028840, “6-Nitro-2,3-dihydroimidazo[2,1-b][1,3]thiazoles: Facile synthesis and comparative appraisal against tuberculosis and neglected tropical diseases” (Bioorg Med Chem Lett, 2017)
≈ marks a conversion by molar mass, not a printed value.

Legend:
[1] = Stability in CD-1 mouse liver microsomes assessed as compound remaining measured after 1 hr; type: ADME, microsome; settings: read-out: Stability
[2] = Stability in pooled human liver microsomes assessed as compound remaining measured after 1 hr; type: ADME, microsome; settings: read-out: Stability
[3] = system: Mycobacterium tuberculosis; assay: Anti-tubercular activity against Mycobacterium tuberculosis infected in BALB/c mouse assessed as reduction in lung colony forming units at 100 mg/kg, po administered via gavage for 5 days each week for 3 weeks measured after 1 day post last dose relative to PA-824; type: functional
Outline: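 Mouse model of acute TB infection. Oral dosing at 100 mg/kg daily, 5 days per week, for 3 weeks. Read-out is fold reduction in lung CFU, expressed as a ratio to the fold CFU reduction from the reference nitroimidazole run alongside.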

[4] = Cytotoxicity against human MRC5 SV2 cells after 72 hrs by resazurin dye based fluorescence assay; type: cell-based; settings: Homo sapiens, MRC-5 SV2, 72 h
Outline: (§1)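 IC50 for growth inhibition of L. infantum, T. cruzi and T. brucei parasites, or for cytotoxicity toward human lung fibroblasts (MRC-5). Values are means of two or more independent experiments.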

[5] = system: Mycobacterium tuberculosis; assay: Anti-tubercular activity against Mycobacterium tuberculosis H37Rv ATCC 27294 after 7 days under aerobic condition by microplate alamar blue assay; type: functional; settings: Mycobacterium tuberculosis, H37Rv ATCC 27294, 168 h; read-out: MIC
Outline: (§2)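 M. tuberculosis H37Rv MIC measured in two assays: aerobic growth by MABA and hypoxic exposure by LORA. Each value is the mean of ≥2 independent determinations.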

[6] = system: Trypanosoma brucei brucei; assay: Anti-parasitic activity against Trypanosoma brucei brucei Squib-427 after 72 hrs by resazurin dye based fluorescence assay; type: functional; settings: Trypanosoma brucei, Squib-427, 72 h; outline: as §1
[7] = system: Mycobacterium tuberculosis; assay: Anti-tubercular activity against Mycobacterium tuberculosis H37Rv ATCC 27294 after 10 days under hypoxic condition by low-oxygen recovery assay; type: functional; settings: Mycobacterium tuberculosis, H37Rv ATCC 27294, 240 h; read-out: MIC; outline: as §2
Trypanosoma cruzi = assay: Anti-parasitic activity against Trypanosoma cruzi Tulahuen CL2 infected in human MRC5 cells after 7 days by chlorophenol red […]-D-galactopyranoside dye based assay; type: functional, cell-based; settings: Trypanosoma cruzi, Tulahuen CL2, MRC5, 168 h; outline: as §1
[8] = Solubility in water at pH 7 after 15 mins by HPLC method; type: physicochemical; settings: for solubility at 0.25 h: water, pH 7
Outline: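 Solubility measured at 20 °C by HPLC, in water (pH 7) or 0.1 M HCl (pH 1).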

Vero = assay: Cytotoxicity against African green monkey Vero cells after 72 hrs by MTS/PMS assay; type: cell-based; settings: Chlorocebus sabaeus
Outline: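 VERO mammalian cells exposed for 72 h. Cytotoxicity IC50 comes from a single test.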

Leishmania infantum = assay: Anti-parasitic activity against Leishmania infantum MHOM/MA(BE)/67 amastigotes infected in mouse primary peritoneal macrophages after 5 days by giemsa staining based microscopic method; type: functional; settings: Leishmania infantum, MHOM/MA(BE)/67, 120 h; outline: as §1

C[C@]1(COc2ccc(N3CCC(Oc4ccc(OC(F)(F)F)cc4)CC3)cc2)Cn2cc([N+](=O)[O-])nc2O1
remaining at 1 h [1]: 87%
remaining at 1 h [2]: 71%
fold change (FC) [3]: 68

O=[N+]([O-])c1cn2c(n1)OC[C@@H](COc1ccc(OC(F)(F)F)cc1)C2
remaining at 1 h [1]: 94%
remaining at 1 h [2]: 82%

CC1(COc2ccc(Oc3ccccc3)cc2)Cn2cc([N+](=O)[O-])nc2O1 (configuration not stated)
IC50 [4]: > 64 µM
MIC [5]: 0.79 µM (≈ 0.29 µg/mL)
IC50 [6]: 28 µM
MIC [7]: 24 µM (≈ 8.82 µg/mL)
IC50 (Trypanosoma cruzi): 1.9 µM

CC1(COc2ccc(-c3ccc(OC(F)(F)F)cc3)cc2)Cn2cc([N+](=O)[O-])nc2O1 (configuration not stated)
solubility ([8]; buffer, pH 7, 0.25 h): 0.41 µg/mL (≈ 0.942 µM)
fold change (FC) [3]: 115

CC1(COCc2ccc(OC(F)(F)F)cc2)Cn2cc([N+](=O)[O-])nc2O1 (configuration not stated)
solubility at 0.25 h [8]: 11 µg/mL (≈ 29.5 µM)
fold change (FC) [3]: 0.025

O=[N+]([O-])c1cn2c(n1)SC(COc1ccc(Oc3ccccc3)cc1)C2 (configuration not stated)
IC50 [4]: 56 µM
MIC [5]: > 128 µM
IC50 [6]: 11 µM
MIC [7]: 29 µM (≈ 10.7 µg/mL)
IC50 (Trypanosoma cruzi): 1.6 µM
IC50 (Vero): > 128 µM
IC50 (Leishmania infantum): 56 µM

CC1(COc2ccc(-c3ccc(F)cc3)cc2)Cn2cc([N+](=O)[O-])nc2S1 (configuration not stated)
IC50 [4]: > 64 µM
MIC [5]: 0.21 µM (≈ 0.0809 µg/mL)
IC50 [6]: > 64 µM
MIC [7]: > 64 µM
IC50 (Trypanosoma cruzi): 0.21 µM
IC50 (Vero): > 128 µM
IC50 (Leishmania infantum): > 64 µM

CC1(COc2ccc(OC(F)(F)F)cc2)Cn2cc([N+](=O)[O-])nc2S1 (configuration not stated)
IC50 [4]: > 64 µM
MIC [5]: 0.49 µM (≈ 0.184 µg/mL)
IC50 [6]: > 64 µM
MIC [7]: 10 µM (≈ 3.75 µg/mL)
IC50 (Trypanosoma cruzi): 0.38 µM
IC50 (Vero): > 128 µM
IC50 (Leishmania infantum): > 64 µM

CC1(CO)Cn2cc([N+](=O)[O-])nc2S1 (configuration not stated)
MIC [5]: 10 µM (≈ 2.15 µg/mL)
MIC [7]: > 128 µM

C[C@]1(COCc2ccc(OC(F)(F)F)cc2)Cn2cc([N+](=O)[O-])nc2S1
IC50 [4]: 43 µM
MIC [5]: 0.2 µM (≈ 0.0779 µg/mL)
IC50 [6]: > 64 µM
remaining at 1 h [1]: 0%
MIC [7]: 5.8 µM (≈ 2.26 µg/mL)
IC50 (Trypanosoma cruzi): 0.57 µM
remaining at 1 h [2]: 29%
IC50 (Vero): 24 µM
IC50 (Leishmania infantum): > 64 µM

CC1(COCc2ccc(-c3ccc(OC(F)(F)F)cc3)cc2)Cn2cc([N+](=O)[O-])nc2S1 (configuration not stated)
IC50 [4]: > 64 µM
MIC [5]: 1.4 µM (≈ 0.652 µg/mL)
IC50 [6]: 2.8 µM
MIC [7]: > 64 µM
IC50 (Trypanosoma cruzi): 0.14 µM
IC50 (Leishmania infantum): 56 µM

CC1(COCc2ccc(-c3ccc(C(F)(F)F)cc3)cc2)Cn2cc([N+](=O)[O-])nc2S1 (configuration not stated)
IC50 [4]: > 64 µM
MIC [5]: 1.1 µM (≈ 0.494 µg/mL)
IC50 [6]: 1.1 µM
MIC [7]: > 64 µM
IC50 (Trypanosoma cruzi): 0.04 µM
IC50 (Leishmania infantum): 56 µM

CC1(COc2ccc(-c3ccc(OC(F)(F)F)cc3)cc2)Cn2cc([N+](=O)[O-])nc2S1 (configuration not stated)
solubility at 0.25 h [8]: 0.25 µg/mL (≈ 0.554 µM)
IC50 [4]: > 64 µM
MIC [5]: 0.063 µM (≈ 0.0284 µg/mL)
IC50 [6]: > 64 µM
remaining at 1 h [1]: 75%
MIC [7]: > 128 µM
IC50 (Trypanosoma cruzi): 0.085 µM
remaining at 1 h [2]: 84%
fold change (FC) [3]: 5.7
IC50 (Vero): > 128 µM
IC50 (Leishmania infantum): 45 µM

C[C@@]1(COCc2ccc(OC(F)(F)F)cc2)Cn2cc([N+](=O)[O-])nc2S1
IC50 [4]: > 64 µM
MIC [5]: 6.1 µM (≈ 2.38 µg/mL)
IC50 [6]: > 64 µM
MIC [7]: 51 µM (≈ 19.9 µg/mL)
IC50 (Trypanosoma cruzi): 1.6 µM
IC50 (Vero): 52 µM
IC50 (Leishmania infantum): > 64 µM

O=[N+]([O-])c1cn2c(n1)SC(COCc1ccc(OC(F)(F)F)cc1)C2 (configuration not stated)
IC50 [4]: > 64 µM
MIC [5]: 4.4 µM (≈ 1.65 µg/mL)
IC50 [6]: > 64 µM
MIC [7]: 15 µM (≈ 5.63 µg/mL)
IC50 (Trypanosoma cruzi): 0.87 µM
IC50 (Vero): > 128 µM
IC50 (Leishmania infantum): 64 µM

CC1(COc2ccc(OC(F)(F)F)cc2)Cn2nc([N+](=O)[O-])nc2S1(=O)=O (configuration not stated)
IC50 [4]: 0.42 µM
MIC [5]: 2.2 µM (≈ 0.898 µg/mL)
IC50 [6]: 2.1 µM
MIC [7]: 27 µM (≈ 11 µg/mL)
IC50 (Trypanosoma cruzi): 1.3 µM
IC50 (Vero): 46 µM
IC50 (Leishmania infantum): 1.3 µM

CC1(COCc2ccc(Oc3ccccc3)cc2)Cn2c([N+](=O)[O-])cnc2S1 (configuration not stated)
IC50 [4]: > 64 µM
MIC [5]: > 128 µM
IC50 [6]: 53 µM
MIC [7]: > 128 µM
IC50 (Trypanosoma cruzi): 19 µM
IC50 (Leishmania infantum): 55 µM

CC1(COCc2ccc(-c3ccc(F)cc3)cc2)Cn2cc([N+](=O)[O-])nc2S1 (configuration not stated)
IC50 [4]: > 64 µM
MIC [5]: 1.5 µM (≈ 0.599 µg/mL)
IC50 [6]: > 64 µM
MIC [7]: > 64 µM
IC50 (Trypanosoma cruzi): 0.15 µM
IC50 (Leishmania infantum): > 64 µM
